Measurements from ChEMBL document CHEMBL1914352, “Design, synthesis, docking, and biological evaluation of novel diazide-containing isoxazole- and pyrazole-based histone deacetylase probes” (J Med Chem, 2011).
Active and inactive are the calls of the source. The rule behind the calls is not given here.

Legend:
HepG2 [1] = test: Induction of apoptosis in human HepG2 cells assessed as hyperacetylation of p53 after 24 hrs by Western blot analysis; type: functional, cell-based
Method in brief: (§1)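 HepG2 cells are seeded at 2.7×10^5 cells/well in D7 medium (DMEM, 7% FBS), refed after 24 h, and after 1 h at 37 °C treated with DMSO or 1, 5 or 10 µM inhibitor. Lysis is in ice-cold 1% CHAPSO buffer (50 mM Hepes pH 7.4), 45 min at 4 °C. Immunoblots are probed for cleaved caspase 3 Asp175, acetyl-Lys373 p53, total p53 and GAPDH, detected by chemiluminescence, with band densitometry.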

HepG2 [2] = test: Induction of apoptosis in human HepG2 cells assessed as cleavage of caspase 3 at 1 to 10 uM after 24 hrs by Western blot analysis; type: functional, cell-based; method in brief: as §1
HepG2 [3] = test: Induction of apoptosis in human HepG2 cells assessed as hyperacetylation of p53 at 1 to 10 uM by Western blot analysis; type: functional, cell-based; method in brief: as §1
HepG2 [4] = test: Induction of apoptosis in human HepG2 cells assessed as cleavage of caspase 3 at 1 to 10 uM after 14 hrs by Western blot analysis; type: functional, cell-based; method in brief: as §1
SH-SY5Y [5] = test: cells; type: functional, cell-based; conditions: Homo sapiens, 48 h
SH-SY5Y [6] = test: cells; type: functional, cell-based; conditions: Homo sapiens, 24 h
HeLa [7] = test: cells; type: functional, cell-based; conditions: Homo sapiens, 48 h
HeLa [8] = test: cells; type: functional, cell-based; conditions: Homo sapiens, 72 h
HepG2 [9] = test: cells; type: functional, cell-based; conditions: Homo sapiens, HepG2, 72 h
HeLa [10] = test: cells; type: functional, cell-based; conditions: Homo sapiens, 24 h
HepG2 [11] = test: cells; type: functional, cell-based; conditions: Homo sapiens, HepG2, 48 h
HepG2 [12] = test: cells; type: functional, cell-based; conditions: Homo sapiens, HepG2, 24 h
Histone deacetylase 8 = target: T1, Histone deacetylase 8 (Homo sapiens, UniProt Q9BY41); test: Inhibition of human recombinant HDAC8 using Fluor de Lys as substrate
T1 sequence (Q9BY41 whole entry): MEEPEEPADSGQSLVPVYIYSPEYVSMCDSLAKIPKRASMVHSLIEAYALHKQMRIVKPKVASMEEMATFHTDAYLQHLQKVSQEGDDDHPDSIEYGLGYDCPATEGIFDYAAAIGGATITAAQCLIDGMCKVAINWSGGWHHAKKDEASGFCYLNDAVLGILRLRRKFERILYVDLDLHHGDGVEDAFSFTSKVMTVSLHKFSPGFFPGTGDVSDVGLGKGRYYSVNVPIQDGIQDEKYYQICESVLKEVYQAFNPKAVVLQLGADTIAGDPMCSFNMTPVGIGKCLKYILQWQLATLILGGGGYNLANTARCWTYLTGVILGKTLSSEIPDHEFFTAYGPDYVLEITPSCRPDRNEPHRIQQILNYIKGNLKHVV

[13] = target: Histone deacetylase 3/Nuclear receptor corepressor 2 (HDAC3/NCoR2) (Homo sapiens, UniProt O15379); test: Inhibition of human recombinant HDAC3/NCoR2 using fluorophore-conjugated substrate Boc-L-Lys(Ac)-AMC; type: protein-complex assay
Histone deacetylase 3/Nuclear receptor corepressor 2 (HDAC3/NCoR2), sequence (O15379 whole entry): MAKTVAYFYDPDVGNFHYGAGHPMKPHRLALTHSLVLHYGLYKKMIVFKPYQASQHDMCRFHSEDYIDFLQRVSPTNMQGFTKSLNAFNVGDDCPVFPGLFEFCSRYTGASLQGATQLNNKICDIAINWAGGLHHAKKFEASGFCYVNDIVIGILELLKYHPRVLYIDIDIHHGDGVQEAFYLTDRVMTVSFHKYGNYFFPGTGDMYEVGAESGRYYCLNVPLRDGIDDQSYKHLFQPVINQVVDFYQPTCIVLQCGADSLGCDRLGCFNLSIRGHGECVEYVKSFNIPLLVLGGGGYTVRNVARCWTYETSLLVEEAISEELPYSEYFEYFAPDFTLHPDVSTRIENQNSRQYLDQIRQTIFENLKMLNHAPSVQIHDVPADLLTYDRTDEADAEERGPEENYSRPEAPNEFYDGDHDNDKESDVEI
Histone deacetylase 3/Nuclear receptor corepressor 2 (HDAC3/NCoR2), sequence (Q9Y618 whole entry, further chain): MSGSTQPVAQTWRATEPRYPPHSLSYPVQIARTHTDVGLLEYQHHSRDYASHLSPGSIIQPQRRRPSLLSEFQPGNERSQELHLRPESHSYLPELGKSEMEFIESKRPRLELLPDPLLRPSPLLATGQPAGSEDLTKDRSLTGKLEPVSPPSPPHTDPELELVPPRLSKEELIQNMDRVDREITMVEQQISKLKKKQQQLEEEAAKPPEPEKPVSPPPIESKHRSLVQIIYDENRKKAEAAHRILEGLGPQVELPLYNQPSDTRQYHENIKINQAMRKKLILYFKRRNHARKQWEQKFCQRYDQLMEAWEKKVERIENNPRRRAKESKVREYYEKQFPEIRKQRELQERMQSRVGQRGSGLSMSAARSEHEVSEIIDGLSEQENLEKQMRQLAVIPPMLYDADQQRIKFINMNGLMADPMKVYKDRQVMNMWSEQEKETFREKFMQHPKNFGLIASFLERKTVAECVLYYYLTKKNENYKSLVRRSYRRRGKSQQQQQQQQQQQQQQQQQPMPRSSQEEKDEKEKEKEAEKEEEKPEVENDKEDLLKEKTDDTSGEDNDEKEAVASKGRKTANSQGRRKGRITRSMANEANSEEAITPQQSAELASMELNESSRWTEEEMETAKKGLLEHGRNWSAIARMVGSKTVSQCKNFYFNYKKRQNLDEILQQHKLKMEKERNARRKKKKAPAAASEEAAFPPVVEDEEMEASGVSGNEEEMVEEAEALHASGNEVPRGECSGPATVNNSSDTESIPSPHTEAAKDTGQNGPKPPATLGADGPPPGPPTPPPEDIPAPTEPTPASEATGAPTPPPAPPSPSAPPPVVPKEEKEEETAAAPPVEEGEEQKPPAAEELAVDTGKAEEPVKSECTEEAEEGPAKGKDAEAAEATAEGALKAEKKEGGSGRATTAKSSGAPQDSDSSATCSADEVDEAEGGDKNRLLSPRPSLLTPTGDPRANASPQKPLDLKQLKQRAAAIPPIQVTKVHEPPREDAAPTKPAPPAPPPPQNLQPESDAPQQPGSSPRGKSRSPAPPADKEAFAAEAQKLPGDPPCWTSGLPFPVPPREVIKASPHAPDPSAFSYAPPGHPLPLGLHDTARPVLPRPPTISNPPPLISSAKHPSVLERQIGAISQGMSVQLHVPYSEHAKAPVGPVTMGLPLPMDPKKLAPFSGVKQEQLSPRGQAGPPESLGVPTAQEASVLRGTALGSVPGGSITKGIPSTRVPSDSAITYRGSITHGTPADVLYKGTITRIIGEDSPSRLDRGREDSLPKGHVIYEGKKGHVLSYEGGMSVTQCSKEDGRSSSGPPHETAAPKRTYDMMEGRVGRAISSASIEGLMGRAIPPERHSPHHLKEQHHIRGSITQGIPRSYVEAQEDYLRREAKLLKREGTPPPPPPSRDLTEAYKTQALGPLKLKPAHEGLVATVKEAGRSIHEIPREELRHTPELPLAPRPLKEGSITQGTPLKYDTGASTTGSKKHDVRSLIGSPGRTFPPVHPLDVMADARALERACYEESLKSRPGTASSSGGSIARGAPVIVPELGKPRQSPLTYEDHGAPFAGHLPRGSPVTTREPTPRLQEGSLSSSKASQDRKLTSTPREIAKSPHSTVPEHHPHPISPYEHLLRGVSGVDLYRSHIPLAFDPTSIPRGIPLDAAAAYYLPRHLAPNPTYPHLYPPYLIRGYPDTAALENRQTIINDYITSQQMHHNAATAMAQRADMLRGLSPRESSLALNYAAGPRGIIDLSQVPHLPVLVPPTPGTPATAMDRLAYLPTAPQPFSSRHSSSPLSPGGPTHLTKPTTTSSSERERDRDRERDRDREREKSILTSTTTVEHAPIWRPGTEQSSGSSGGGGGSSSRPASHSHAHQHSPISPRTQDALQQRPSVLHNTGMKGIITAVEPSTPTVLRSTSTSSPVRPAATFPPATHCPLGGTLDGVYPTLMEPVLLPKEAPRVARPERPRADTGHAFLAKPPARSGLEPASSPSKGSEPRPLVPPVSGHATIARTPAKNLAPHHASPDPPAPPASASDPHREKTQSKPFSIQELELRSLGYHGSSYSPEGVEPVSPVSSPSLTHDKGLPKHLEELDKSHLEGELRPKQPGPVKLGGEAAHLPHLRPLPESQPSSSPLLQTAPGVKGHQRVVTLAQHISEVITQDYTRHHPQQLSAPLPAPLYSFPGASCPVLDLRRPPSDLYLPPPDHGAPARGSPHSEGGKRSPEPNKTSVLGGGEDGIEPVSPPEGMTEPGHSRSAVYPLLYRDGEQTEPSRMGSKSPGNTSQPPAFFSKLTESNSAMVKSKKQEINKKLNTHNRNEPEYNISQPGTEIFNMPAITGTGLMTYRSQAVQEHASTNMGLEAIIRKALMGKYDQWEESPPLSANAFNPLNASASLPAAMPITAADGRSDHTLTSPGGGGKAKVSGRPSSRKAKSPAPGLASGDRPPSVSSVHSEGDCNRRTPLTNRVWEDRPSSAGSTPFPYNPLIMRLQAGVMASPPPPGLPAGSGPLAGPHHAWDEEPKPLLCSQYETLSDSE

SH-SY5Y [14] = test: Neuroprotective activity against LY294002-induced stress in retinoic acid-differentiated human SH-SY5Y cells assessed as cell survival at 0.5 to 20 uM; type: functional, cell-based
Method in brief: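 SH-SY5Y cells pre-differentiated with retinoic acid, seeded at 2×10^4 cells/well in 1% FBS medium with 5 µM retinoic acid. After 24 h, medium changed to phenol red free 1% FBS medium with 5 µM retinoic acid plus vehicle (DMSO) or 0.5–50 µM inhibitor (final), with or without 100 µM LY294002. Viability by XTT after 24 h. Expressed as percent survival relative to vehicle, four replicates ± SD. Analysed by one-way ANOVA with Dunnett's test.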

SH-SY5Y [15] = test: Cytotoxicity against retinoic acid-differentiated human SH-SY5Y cells assessed as cell survival at 20 uM; type: cell-based
Method in brief: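 SH-SY5Y cells are differentiated for 7–8 days in 1% FBS medium with 10 µM retinoic acid, then seeded at 2×10^4 cells/well in 1% FBS medium with 5 µM RA. After 24 h they go into phenol-red-free 1% FBS/RA medium with DMSO or 0.5–50 µM inhibitor, without or with 100 µM LY294002, for 24 h. Readout: XTT viability as % survival vs vehicle, four replicates ± SD, one-way ANOVA with Dunnett.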

SH-SY5Y [16] = test: cells; type: functional, cell-based; conditions: Homo sapiens, 72 h
[17] = target: T2, Histone deacetylase (Homo sapiens) (UniProt Q13547+O15379+Q9UBN7+Q92769+Q9UQL6+Q8WUI4+Q9BY41+Q96DB2+P56524+Q9UKV0+Q969S8); test: Inhibition of HDAC in retinoic acid-differentiated human SH-SY5Y cells assessed as increase in histone H4 acetylation at 1 uM after 24 hrs by Western blot analysis in presence of 100 uM LY294002; type: cell-based
[18] = target: T2, Histone deacetylase (Homo sapiens); test: Inhibition of HDAC in retinoic acid-differentiated human SH-SY5Y cells assessed as increase in histone H4 acetylation at 1 uM after 24 hrs by Western blot analysis; type: cell-based
[19] = target: Matrix metalloproteinase-14 (Homo sapiens, UniProt P50281); test: Inhibition of MMP14
Stromelysin-1 = Stromelysin-1 (Homo sapiens, UniProt P08254); test: Inhibition of MMP3
Stromelysin-1, sequence (P08254 whole entry): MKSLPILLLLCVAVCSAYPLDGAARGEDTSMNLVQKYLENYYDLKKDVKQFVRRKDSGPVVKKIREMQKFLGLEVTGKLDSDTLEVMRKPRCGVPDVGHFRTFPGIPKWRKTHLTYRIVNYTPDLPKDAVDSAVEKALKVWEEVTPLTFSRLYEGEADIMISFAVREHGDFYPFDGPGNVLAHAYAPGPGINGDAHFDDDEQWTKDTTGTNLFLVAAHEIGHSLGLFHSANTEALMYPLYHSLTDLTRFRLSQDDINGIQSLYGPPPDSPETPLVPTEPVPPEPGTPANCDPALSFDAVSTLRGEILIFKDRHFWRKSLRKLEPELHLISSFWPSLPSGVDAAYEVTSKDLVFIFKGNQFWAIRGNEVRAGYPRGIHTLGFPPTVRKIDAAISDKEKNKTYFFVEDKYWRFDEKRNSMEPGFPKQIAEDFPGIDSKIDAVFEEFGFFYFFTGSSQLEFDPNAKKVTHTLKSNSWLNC

With `O=C(CCCCCCC(=O)Nc1ccccc1)NO` the Activity (HepG2 [1]) was “inactive”, the Activity (HepG2 [2]) was “Active” and the Activity (HepG2 [3]) was “inactive”. For the same compound, the Activity (HepG2 [4]) was “Active”.

`O=C(CCCCCCC(=O)Nc1cnn(Cc2ccccc2)c1)NO` was tested, and the EC50 (SH-SY5Y [5]) was 22.7 µM, the EC50 (SH-SY5Y [6]) was over 50 µM and the EC50 (HeLa [7]) was 10.6 µM. It also gave an EC50 (HeLa [8]) of 5.5 µM, an EC50 (HepG2 [9]) of 5.5 µM and an EC50 (HeLa [10]) of 46.6 µM. The EC50 (HepG2 [11]) was 12.6 µM, the EC50 (HepG2 [12]) was over 50 µM and the IC50 (Histone deacetylase 8) was 0.076 µM. For the same compound, the IC50 [13] was 0.044 µM, the Activity (SH-SY5Y [14]) was “inactive” and the Activity (SH-SY5Y [15]) was “Non-toxic”. It also gave an EC50 (SH-SY5Y [16]) of 23.2 µM.

In the case of `[N-]=[N+]=Nc1ccc(-c2cc(C(=O)NCCCCCCC(=O)NO)no2)cc1`, the IC50 (Histone deacetylase 8) is reported as 0.707 µM, the IC50 [13] is reported as 0.073 µM and the inhibition [17] is reported as “Active”. For the same compound, the inhibition [18] was “Active”.

`O=C(CCCCCCC(=O)Nc1cnn(Cc2ccc([N+](=O)[O-])cc2)c1)NO` was tested, and the IC50 (Histone deacetylase 8) was 0.082 µM and the IC50 [13] was 0.059 µM.

With `CC(C)(C)OC(=O)Nc1ccc(Cn2cc(NC(=O)CCCCCCC(=O)NO)cn2)cc1` the IC50 (Histone deacetylase 8) was 0.147 µM and the IC50 [13] was 0.191 µM.

`[N-]=[N+]=NCc1cc(N=[N+]=[N-])cc(C(=O)Nc2ccc(Cn3cc(NC(=O)CCCCCCC(=O)NO)cn3)cc2)c1` gave an IC50 (Histone deacetylase 8) of 0.487 µM and an IC50 [13] of 0.432 µM.

For `[N-]=[N+]=NCc1cc(COc2ccc(NC(=O)CCCCCCC(=O)NO)cc2)cc(N=[N+]=[N-])c1`, the IC50 [13] was 1.48 µM.

`[N-]=[N+]=Nc1ccc(Cn2cc(NC(=O)CCCCCCC(=O)NO)cn2)cc1` gave an EC50 (SH-SY5Y [5]) of 23.6 µM, an EC50 (SH-SY5Y [6]) of over 50 µM and an EC50 (HeLa [7]) of 9.9 µM. The EC50 (HeLa [8]) was 4.6 µM, the EC50 (HepG2 [9]) was 5.9 µM and the EC50 (HeLa [10]) was 38.3 µM. For the same compound, the EC50 (HepG2 [11]) was 12.7 µM, the EC50 (HepG2 [12]) was over 50 µM and the IC50 (Histone deacetylase 8) was 0.028 µM. The IC50 [13] was 0.022 µM, the Activity (SH-SY5Y [14]) was “inactive” and the Activity (SH-SY5Y [15]) was “Non-toxic”. It also gave an EC50 (SH-SY5Y [16]) of 23.1 µM.

Compound `CNC(=O)[C@H](Cc1c[nH]c2ccccc12)NC(=O)[C@@H](CC(=O)NO)CC(C)C` [ILOMASTAT] has an IC50 [19] of 0.00041 µM and an IC50 (Stromelysin-1) of 0.00762 µM.
